Experimental data taken from ChEMBL document CHEMBL3526151, “Reversible disulfide formation of the glutamate carboxypeptidase II inhibitor E2072 results in prolonged systemic exposures in vivo” (Drug Metab Dispos, 2012).

Legend:
[1] = Apparent volume of distribution in Sprague-Dawley rat at 10 mg/kg, po administered via gavage measured under fasted conditions by LC-MS/MS analysis; format: ADME, organism-based; design: dose 10 mg/kg, route oral; conditions: in vivo
Outline: (§1)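 Fasted male Sprague-Dawley rats (280–330 g) received 0.1, 1, 10 or 30 mg/kg by oral gavage in 50 mM HEPES buffered saline, pH 7.4. Blood drawn at 0.25–24 h into heparin/NEM tubes; plasma analyzed by LC-MS/MS. Cmax taken as observed. AUC by linear trapezoidal rule with extrapolation by λz. Cl/F and Vd/F reported. Mean ± S.D., n = 4–9.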

[2] = Half life in Sprague-Dawley rat at 0.1 mg/kg, po administered via gavage measured under fasted conditions by LC-MS/MS analysis; format: ADME, organism-based; design: dose 0.1 mg/kg, route oral; conditions: in vivo
[3] = Elimination half life in cynomolgus monkey at 5 mg/kg, iv administered as bolus injection by LC-MS/MS analysis; format: ADME, organism-based, Macaca fascicularis; design: dose 5 mg/kg, route intravenous; conditions: in vivo, read-out: beta t1/2 (converted)
Outline: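 Cynomolgus monkeys (n = 3) received a nominal 5 mg/kg dose in 50 mM HEPES, TCEP-treated to prevent disulfide formation. Dosing was either an IV bolus via cephalic or saphenous vein or oral. Arterial cannula blood was collected into NEM-containing heparinized tubes for up to 9 days and analyzed by LC-MS/MS. Noncompartmental analysis gave t1/2 = 0.693/λz and F% = dose-normalized mean AUCinf p.o./i.v. ×100.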

Rattus norvegicus = experiment: Analgesic activity in Sprague-Dawley rat chronic constriction injury model assessed as change in paw withdrawal latency at 10 mg/kg/day, po measured 11 days after drug treatment cessation (reference value: -2.77 +/-0.3 s); format: functional
[4] = Phase 2 metabolic stability in monkey liver microsomes assessed as compound remaining at 10 uM measured for 1 hr by LC-MS/MS analysis; format: ADME, Macaca mulatta; conditions: rhesus monkey, read-out: Stability
Outline: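 For glucuronidation, compound was preincubated at 37°C in 50 mM Tris-HCl, pH 7.5, with 0.5 mg/ml liver microsomes, 8 mM MgCl2 and 25 µg/ml alamethicin. Reactions were started in duplicate with 2 mM UDPGA (final). Samples were taken up to 1 h, quenched with acetonitrile containing internal standard, and compound disappearance was measured by LC-MS/MS.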

[5] = AUC(0 to last) in Sprague-Dawley rat at 1 mg/kg, po administered via gavage measured under fasted conditions by LC-MS/MS analysis; format: ADME, organism-based; design: time 0 - last, dose 1 mg/kg, route oral; conditions: plasma; outline: as §1
[6] = AUC(0 to last) in Sprague-Dawley rat at 10 mg/kg, po administered via gavage measured under fasted conditions by LC-MS/MS analysis; format: ADME, organism-based; design: time 0 - last, dose 10 mg/kg, route oral; conditions: plasma; outline: as §1
[7] = Protein binding in Sprague-Dawley rat serum at 10 uM after 1 hr by LC-MS/MS analysis; format: ADME, cell-free; conditions: read-out: PB (converted)
Outline: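 Serum from the named species spiked to 10 μM and held 1 h at 37°C, then ultrafiltered through a 5000 Da cutoff device (45 min, 37°C, 1800g). Filtrate and unfiltered serum extracted and measured by LC-MS/MS; % bound = 100 − (Cu/Cs × 100).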

[8] = Drug recovery in cynomolgus monkey serum protein binding experiment; conditions: in vitro
[9] = AUC(0 to last) in Sprague-Dawley rat at 30 mg/kg, iv administered as bolus injection measured under fasted conditions by LC-MS/MS analysis; format: ADME, organism-based; design: time 0 - last, dose 30 mg/kg, route intravenous; conditions: plasma
Outline: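 Male Sprague-Dawley rats (280–330 g), jugular vein cannulated, fasted overnight until 4 h post-dose. Single tail-vein bolus of 0.1, 1, 10 or 30 mg/kg in 50 mM HEPES buffered saline, pH 7.4. Blood drawn 0–24 h into heparin tubes containing NEM. Plasma quantified by LC-MS/MS after NEM derivatization. Noncompartmental analysis: AUClast by linear trapezoidal rule, Cl = dose/AUC0-∞. Mean ± S.D., n = 4–9.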

- Vd/F [1]: 1.44 L/kg
- half-life [2]: 9.33 h
- half-life [3]: 23 h
- remaining at 1 h, 10 µM [4]: > 90%
- AUC(0-t) [5]: 2610 ng·h/mL
- AUC(0-t) [6]: 33400 ng·h/mL
- fraction unbound at 1 h, 10 µM [7]: 0.025
- Drug recovery [8]: 80%
- AUC(0-t) [9]: 202000 ng·h/mL
Compound: O=C(O)c1cccc(-c2cccc(CCS)c2C(=O)O)c1
- Time (Rattus norvegicus): -1.9 s
